Data on eight compounds can be found in ChEMBL document CHEMBL1149503, “Growth inhibition of human cancer cells in vitro by T-type calcium channel blockers” (Bioorg Med Chem Lett, 2006).

Structures are written as SMILES. Activity calls are given as the source filed them. The rule behind the calls is not given here.

One assay deals with SK-MEL-2. As to the kind of experiment: Inhibition of human SK-MEL-2 cell growth by SRB assay. It is filed as functional, cell-based. The method, boiled down: (§1)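 Cells grown in RPMI 1640 with 10% heat-inactivated FBS, 37 °C, 5% CO2. Seeded, exposed to various sample concentrations in triplicate for 72 h, then formalin-fixed 30 min at room temperature. Stained with 0.4% SRB 30 min, washed with 1% acetic acid, bound dye dissolved in 10 mM unbuffered Tris base, OD read at 520 nm. GI50 from dose–response curves, three independent experiments.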
For orientation: The SRB assay estimates cell density from bound dye.

Another assay concerns KB. Put plainly: Inhibition of human KB cell growth by SRB assay. It is filed as functional. An outline of the steps:
as §1

The target in assay [1] is Voltage-dependent N-type calcium channel subunit alpha-1B (Homo sapiens) (UniProt Q00975). Put plainly: Inhibition of N type calcium channel subunit Alpha-1B at 10 uM in HEK293 cells. It is filed as cell-based.
Chain of Voltage-dependent N-type calcium channel subunit alpha-1B (Homo sapiens) (Q00975 whole entry, looked up): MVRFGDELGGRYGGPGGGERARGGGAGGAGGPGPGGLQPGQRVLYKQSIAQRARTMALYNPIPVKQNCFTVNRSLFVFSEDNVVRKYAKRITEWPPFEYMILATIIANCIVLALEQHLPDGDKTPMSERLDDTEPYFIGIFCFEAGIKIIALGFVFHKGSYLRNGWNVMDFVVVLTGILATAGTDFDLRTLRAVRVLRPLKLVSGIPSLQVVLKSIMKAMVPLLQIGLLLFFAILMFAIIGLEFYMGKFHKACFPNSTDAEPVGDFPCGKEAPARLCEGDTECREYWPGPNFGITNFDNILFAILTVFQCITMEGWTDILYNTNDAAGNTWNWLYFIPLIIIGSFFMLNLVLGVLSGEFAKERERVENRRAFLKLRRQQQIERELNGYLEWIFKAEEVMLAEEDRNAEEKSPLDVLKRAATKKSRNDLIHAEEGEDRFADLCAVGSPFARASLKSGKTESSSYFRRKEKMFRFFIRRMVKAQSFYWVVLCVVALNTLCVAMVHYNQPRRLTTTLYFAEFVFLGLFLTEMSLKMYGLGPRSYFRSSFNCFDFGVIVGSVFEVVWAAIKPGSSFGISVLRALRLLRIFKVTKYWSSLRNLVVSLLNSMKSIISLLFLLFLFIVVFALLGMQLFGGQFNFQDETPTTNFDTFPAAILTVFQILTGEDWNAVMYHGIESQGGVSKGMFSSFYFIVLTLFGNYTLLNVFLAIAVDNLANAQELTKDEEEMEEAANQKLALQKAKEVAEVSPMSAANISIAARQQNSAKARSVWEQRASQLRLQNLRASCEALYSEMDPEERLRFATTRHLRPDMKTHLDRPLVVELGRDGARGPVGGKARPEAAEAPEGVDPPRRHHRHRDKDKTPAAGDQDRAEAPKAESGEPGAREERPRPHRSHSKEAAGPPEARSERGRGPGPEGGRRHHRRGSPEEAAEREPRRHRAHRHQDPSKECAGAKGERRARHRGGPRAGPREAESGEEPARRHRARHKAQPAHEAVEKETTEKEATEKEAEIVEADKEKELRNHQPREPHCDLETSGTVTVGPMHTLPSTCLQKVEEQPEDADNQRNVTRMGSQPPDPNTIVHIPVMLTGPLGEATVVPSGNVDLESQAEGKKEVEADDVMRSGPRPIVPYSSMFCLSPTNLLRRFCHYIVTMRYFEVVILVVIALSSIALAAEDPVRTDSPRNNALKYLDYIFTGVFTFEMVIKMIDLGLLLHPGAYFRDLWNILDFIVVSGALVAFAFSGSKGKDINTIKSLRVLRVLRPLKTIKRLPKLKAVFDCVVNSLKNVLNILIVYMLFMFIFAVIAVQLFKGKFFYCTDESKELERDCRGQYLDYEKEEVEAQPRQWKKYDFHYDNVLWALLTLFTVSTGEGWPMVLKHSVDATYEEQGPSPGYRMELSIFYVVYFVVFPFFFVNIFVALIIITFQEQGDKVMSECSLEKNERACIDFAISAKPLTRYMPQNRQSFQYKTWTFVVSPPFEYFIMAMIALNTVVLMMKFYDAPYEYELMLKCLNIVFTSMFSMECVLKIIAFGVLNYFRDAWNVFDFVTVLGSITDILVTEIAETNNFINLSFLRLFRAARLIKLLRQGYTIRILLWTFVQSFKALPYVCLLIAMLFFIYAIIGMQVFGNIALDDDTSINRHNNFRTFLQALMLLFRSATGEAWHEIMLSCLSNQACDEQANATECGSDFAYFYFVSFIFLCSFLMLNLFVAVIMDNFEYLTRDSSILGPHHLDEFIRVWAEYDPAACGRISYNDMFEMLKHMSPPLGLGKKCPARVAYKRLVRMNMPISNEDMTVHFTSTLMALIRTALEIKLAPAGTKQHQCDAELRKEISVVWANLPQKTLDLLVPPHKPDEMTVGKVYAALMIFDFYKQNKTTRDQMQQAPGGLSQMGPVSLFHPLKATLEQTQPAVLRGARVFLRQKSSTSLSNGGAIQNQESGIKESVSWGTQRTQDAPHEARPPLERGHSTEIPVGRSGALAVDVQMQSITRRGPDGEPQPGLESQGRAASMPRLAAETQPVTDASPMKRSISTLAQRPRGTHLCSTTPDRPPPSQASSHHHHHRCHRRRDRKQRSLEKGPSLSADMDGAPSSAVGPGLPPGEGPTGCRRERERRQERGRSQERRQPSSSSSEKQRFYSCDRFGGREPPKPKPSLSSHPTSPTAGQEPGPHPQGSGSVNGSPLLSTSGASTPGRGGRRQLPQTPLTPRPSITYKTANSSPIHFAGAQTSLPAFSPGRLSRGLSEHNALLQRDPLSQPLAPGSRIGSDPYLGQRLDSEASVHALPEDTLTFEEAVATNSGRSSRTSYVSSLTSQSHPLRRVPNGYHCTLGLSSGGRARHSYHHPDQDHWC
In the next assay the test system is SK-OV-3. Put plainly: Inhibition of human SKOV3 cell growth by SRB assay. It is filed as functional. The method, boiled down:
as §1

A further assay deals with A549. As to the kind of experiment: Inhibition of human A549 cell growth by SRB assay. In kind it is functional. An outline of the steps: as §1
The target of assay [2] is Voltage-dependent T-type calcium channel subunit alpha-1G (Homo sapiens) (UniProt O43497). As to the kind of experiment: Inhibition of T type calcium channel subunit alpha-1G at 10 uM in HEK293 cells. It is filed as cell-based. The method, boiled down: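 Whole-cell patch clamp on α1G T-type channel expressed in HEK293 cells, test compound at 10 µM. Currents evoked every 15 s by 50 ms depolarizing step from 100 to 30 mV (signs as printed). % inhibition = 100[(C−D)/C], C and D being peak current before and with drug. Three independent experiments.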
Chain of Voltage-dependent T-type calcium channel subunit alpha-1G (Homo sapiens) (O43497 whole entry): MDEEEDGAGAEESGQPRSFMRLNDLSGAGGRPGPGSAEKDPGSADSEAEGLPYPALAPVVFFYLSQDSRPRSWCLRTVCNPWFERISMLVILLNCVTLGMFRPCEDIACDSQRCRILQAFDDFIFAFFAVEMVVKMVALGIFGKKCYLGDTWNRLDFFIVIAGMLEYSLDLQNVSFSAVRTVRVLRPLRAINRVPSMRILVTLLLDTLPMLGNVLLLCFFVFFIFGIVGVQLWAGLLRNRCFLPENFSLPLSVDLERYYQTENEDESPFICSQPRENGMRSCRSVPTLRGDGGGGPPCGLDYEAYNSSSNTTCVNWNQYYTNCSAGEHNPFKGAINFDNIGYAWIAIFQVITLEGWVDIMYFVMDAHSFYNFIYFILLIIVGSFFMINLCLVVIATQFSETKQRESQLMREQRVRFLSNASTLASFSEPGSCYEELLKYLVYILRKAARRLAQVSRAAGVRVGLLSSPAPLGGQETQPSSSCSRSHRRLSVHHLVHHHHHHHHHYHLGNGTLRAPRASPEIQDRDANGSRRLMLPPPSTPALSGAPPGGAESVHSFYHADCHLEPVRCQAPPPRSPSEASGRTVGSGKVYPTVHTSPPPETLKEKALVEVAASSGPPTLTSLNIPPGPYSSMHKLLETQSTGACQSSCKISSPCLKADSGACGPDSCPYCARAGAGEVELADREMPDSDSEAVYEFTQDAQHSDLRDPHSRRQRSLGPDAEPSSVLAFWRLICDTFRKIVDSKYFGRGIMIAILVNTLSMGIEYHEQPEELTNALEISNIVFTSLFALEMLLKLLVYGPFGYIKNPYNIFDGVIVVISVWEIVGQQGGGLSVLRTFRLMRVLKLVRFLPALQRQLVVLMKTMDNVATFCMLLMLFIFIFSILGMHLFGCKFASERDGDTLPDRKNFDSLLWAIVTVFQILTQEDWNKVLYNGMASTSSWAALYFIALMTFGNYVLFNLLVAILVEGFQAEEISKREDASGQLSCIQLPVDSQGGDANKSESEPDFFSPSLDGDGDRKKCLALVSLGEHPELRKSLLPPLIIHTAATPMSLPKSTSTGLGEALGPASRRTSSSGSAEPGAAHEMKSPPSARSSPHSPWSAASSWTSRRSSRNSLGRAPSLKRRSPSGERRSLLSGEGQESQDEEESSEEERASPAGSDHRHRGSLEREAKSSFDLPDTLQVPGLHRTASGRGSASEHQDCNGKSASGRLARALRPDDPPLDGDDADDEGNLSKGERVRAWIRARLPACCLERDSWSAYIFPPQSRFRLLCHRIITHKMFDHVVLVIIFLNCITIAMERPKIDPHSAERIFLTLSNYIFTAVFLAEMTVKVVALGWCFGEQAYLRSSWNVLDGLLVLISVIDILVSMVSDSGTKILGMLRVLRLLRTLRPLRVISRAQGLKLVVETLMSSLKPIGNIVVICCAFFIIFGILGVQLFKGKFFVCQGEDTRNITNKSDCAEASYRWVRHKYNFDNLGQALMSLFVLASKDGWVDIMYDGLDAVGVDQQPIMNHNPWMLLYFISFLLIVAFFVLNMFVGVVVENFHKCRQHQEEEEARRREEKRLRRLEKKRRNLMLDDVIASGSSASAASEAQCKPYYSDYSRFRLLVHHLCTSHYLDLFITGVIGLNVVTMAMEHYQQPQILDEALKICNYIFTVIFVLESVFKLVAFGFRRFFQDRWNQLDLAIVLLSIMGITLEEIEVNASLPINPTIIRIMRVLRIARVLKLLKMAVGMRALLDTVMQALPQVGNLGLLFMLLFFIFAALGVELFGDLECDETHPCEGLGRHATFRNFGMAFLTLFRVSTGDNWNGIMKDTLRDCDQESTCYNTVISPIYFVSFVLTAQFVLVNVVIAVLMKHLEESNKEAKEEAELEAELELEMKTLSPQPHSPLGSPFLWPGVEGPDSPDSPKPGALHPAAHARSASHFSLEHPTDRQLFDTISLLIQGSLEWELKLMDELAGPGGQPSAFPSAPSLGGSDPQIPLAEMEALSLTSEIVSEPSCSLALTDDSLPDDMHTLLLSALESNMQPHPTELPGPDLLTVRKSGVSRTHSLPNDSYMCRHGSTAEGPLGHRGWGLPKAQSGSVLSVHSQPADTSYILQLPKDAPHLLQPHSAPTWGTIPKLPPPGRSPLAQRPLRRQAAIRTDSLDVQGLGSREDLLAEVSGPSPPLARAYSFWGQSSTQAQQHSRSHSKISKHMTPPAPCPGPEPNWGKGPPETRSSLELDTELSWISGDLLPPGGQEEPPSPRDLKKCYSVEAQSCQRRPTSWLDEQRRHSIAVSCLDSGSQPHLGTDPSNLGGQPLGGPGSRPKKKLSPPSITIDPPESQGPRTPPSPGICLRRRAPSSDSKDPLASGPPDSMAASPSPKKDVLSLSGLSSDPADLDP

For the next assay, the system named is HCT-15. Put plainly: Inhibition of human HCT15 cell growth by SRB assay. In kind it is functional. An outline of the steps:
as §1

A further assay has as its system HEK293. Put plainly: Cytotoxicity against HEK293 cells at 100 uM. In kind it is functional, cell-based. The note with it: Homo sapiens.
Assay [3] relates to T-type calcium channel Cav3.1 (α1G). Put plainly: Inhibition of T-type calcium channel Cav3.1. The note with it: Homo sapiens.

Turning to `CCN1C(N2CCCCC2)=Nc2ccccc2C1CC(=O)NCc1ccccc1` (centres undefined), the GI50 in the assay on SK-MEL-2 amounted to 42.5 µM; in the assay with KB, 108 µM; in the assay with SK-OV-3, 77.8 µM; in the assay on A549 it was 95.1 µM; with HCT-15, 74.2 µM. For the same compound, the figures for the inhibition in assay [1] and in [2] were 9.3% and 59.3%, respectively. In the assay on HEK293, the Activity entry was “Not toxic”.

For the compound `CCN1C(N2CCCCC2)=Nc2ccccc2C1CC(=O)NCc1ccc(NS(=O)(=O)c2ccc(C)cc2)cc1` (centres undefined), the GI50 in the assay on SK-MEL-2 came out at 3.52 µM; in the assay with KB, 22.3 µM; with SK-OV-3 it was 22.8 µM; with A549, 23 µM; in the assay with HCT-15 it was 25.7 µM. For the same compound, the outcome in [1] was inactive. The IC50 in assay [3] is 0.96 µM. For the same compound, the inhibition in assay [2] was 91.3%. In addition, the Activity result with HEK293 is “Not toxic”.

Turning to `CCN1C(N(C)C)=Nc2ccccc2C1CC(=O)NCc1ccc(NS(=O)(=O)c2ccc(F)cc2)cc1` (centres undefined), the concentration for 50% growth inhibition (GI50) is 31.4 µM in the assay with SK-MEL-2; 41.6 µM with KB; 46.5 µM in the assay with SK-OV-3; 66.1 µM with A549; 38.6 µM in the assay with HCT-15. In addition, in assay [1], the result was inactive. In addition, in assay [2], the inhibition came to 62.7%. In addition, the Activity entry in the assay on HEK293 was “Not toxic”.

As to `CCN1C(N(C)C)=Nc2ccccc2C1CC(=O)NCc1ccccc1` (centres undefined), the GI50 is 50.2 µM with SK-MEL-2; > 200 µM with KB; > 200 µM with SK-OV-3; > 200 µM in the assay with A549; > 200 µM in the assay with HCT-15. Moreover, the figures for the inhibition in assay [1] and in [2] were 27.6% and 34.4%, respectively. Besides, in the assay with HEK293, the Activity entry is “Not toxic”.

As to `COC(=O)CC1c2ccccc2N=C(NCCCCCN)N1c1ccc(-c2ccccc2)cc1` (centres undefined), the concentration for 50% growth inhibition (GI50) came to 3.32 µM with SK-MEL-2; 3.77 µM with KB; 3.24 µM in the assay with SK-OV-3; 3.39 µM in the assay with A549; 3.64 µM in the assay with HCT-15. For the same compound, in assay [1], the result was inactive. Moreover, the half-inhibitory concentration (IC50) in assay [3] stood at 0.56 µM. Further, the Activity result in the assay on HEK293 was “Not toxic”.

On to `Nc1ccc(CNC(=O)CC2c3ccccc3N=C(N3CCCCC3)N2c2ccccc2)cc1` (centres undefined), for which the GI50 in the assay on SK-MEL-2 was found to be 30.7 µM; with KB, 37.1 µM; in the assay with SK-OV-3, 39.3 µM; with A549 it was 36.6 µM; with HCT-15, 33.9 µM. The inhibition in [1] stood at 8.9%. The Activity entry in the assay on HEK293 was “Not toxic”.

With `Cc1ccc(S(=O)(=O)Nc2ccc(CNC(=O)CC3c4ccccc4N=C(N4CCCCC4)N3c3ccccc3)cc2)cc1` (centres undefined), the 50% growth inhibitory concentration (GI50) with SK-MEL-2 stood at 2.7 µM; with KB, 3.11 µM; in the assay on SK-OV-3, 2.93 µM; in the assay on A549 it was 3.06 µM; in the assay with HCT-15, 2.8 µM. Besides, the inhibition in assay [1] was 14.1%. In addition, the concentration for half-maximal inhibition (IC50) in assay [3] was 0.17 µM. Also, the Activity result in the assay on HEK293 is “Not toxic”.

For `CCN1C(N(C)C)=Nc2ccccc2C1CC(=O)NCc1ccc(NS(=O)(=O)c2ccc(C)cc2)cc1` (centres undefined), the GI50 in the assay on SK-MEL-2 is 24.2 µM; in the assay on KB, 33.8 µM; in the assay on SK-OV-3, 33.4 µM; in the assay on A549, 39.2 µM; in the assay on HCT-15 it was 33.9 µM. For the same compound, the inhibition in assay [1] came to 8.9%; in assay [2] it was 81.3%. Moreover, the Activity result with HEK293 was “Not toxic”.

Usually GI50 stands for the concentration that inhibits growth by half. Lower therefore signals more potent growth inhibition. One may read the inhibition as the change of the read-out against control, counted positive when it falls. As usually defined, the IC50 is the point on the concentration scale where inhibition reaches its midpoint.
